Converted amounts (≈) assume the structure as drawn.
How the values were obtained:
[1] = tested on: Pseudomonas aeruginosa; assay: In vitro antibacterial activity against Pseudomonas aeruginosa IFO 3445,Pa(I),(gram-negative); assay type: functional
In short: (§1)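 MIC by serial 2-fold agar dilution on Mueller–Hinton agar; inoculum about 10^6 CFU/mL; MIC taken as lowest concentration preventing visible growth after 18 h at 37 °C.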

[2] = tested on: Escherichia coli; assay: In vitro antibacterial activity against Escherichia coli KC-14, Ec(K), (gram-negative); assay type: functional; in short: as §1
[3] = tested on: Staphylococcus aureus; assay: In vitro antibacterial activity against staphylococcus aureus FDA 209P JC-1,Sa(F)(gram-positive); assay type: functional; in short: as §1
[4] = tested on: Escherichia coli; assay: In vitro antibacterial activity against Escherichia coli NIHJ JC-2,(gram-negative)
[5] = tested on: Klebsiella pneumoniae; assay: In vitro antibacterial activity against klebsiella pneumoniae B54,Kp,(gram-negative); assay type: functional
[6] = tested on: Staphylococcus aureus; assay: In vitro antibacterial activity against staphylococcus aureus IID 803,(gram-positive); assay type: functional; in short: as §1
[7] = tested on: Enterococcus faecalis; assay: In vitro antibacterial activity against Enterococcus faecalis IID 682,[…],(gram-positive); assay type: functional; in short: as §1
[8] = tested on: Pseudomonas aeruginosa; assay: In vitro antibacterial activity against Pseudomonas aeruginosa E-2,Pa(E),(gram-negative); assay type: functional; in short: as §1
[9] = tested on: Staphylococcus epidermidis; assay: In vitro antibacterial activity against staphylococcus epidermidis IAM 1296, (gram-positive); assay type: functional; in short: as §1
[10] = tested on: Escherichia coli; assay: In vitro antibacterial activity was measured against nalidixic acid resistant strain 3 from Escherichia coli KC-14; assay type: functional
In short: (§2)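 MIC by serial 2-fold agar dilution on Mueller–Hinton agar, inoculum about 10^6 CFU/mL. Plates were incubated 37 °C for 18 h. MIC was the lowest concentration preventing visible growth.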

[11] = tested on: Staphylococcus aureus; assay: The effect on systematic infection in mice infected with Staphylococcus aureus IID 803, administered perorally; assay type: functional
In short: (§3)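 Male ddY mice (20–22 g), five per group, received 0.5 mL bacterial dilution intraperitoneally at 35 or 500 times the 50% lethal dose. Compound was given orally 1 h postinfection, suspended in 0.5% sodium (carboxymethyl)cellulose or dissolved in sterile distilled water. Survival was scored after 1 week. Oral ED50 was reported with 95% confidence limits.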

[12] = tested on: Escherichia coli; assay: In vitro antibacterial activity was measured against nalidixic acid resistant strain 4 from Escherichia coli KC-14; assay type: functional; in short: as §2
[13] = tested on: Escherichia coli; assay: The effect on systematic infection in mice infected with Escherichia coli KC-14, administered perorally; assay type: functional; in short: as §3
[14] = tested on: Escherichia coli; assay: In vitro antibacterial activity was measured against nalidixic acid resistant strain 7 from Escherichia coli KC-14; assay type: functional; in short: as §2
[15] = tested on: Escherichia coli; assay: In vitro antibacterial activity was measured against nalidixic acid resistant strain 2 from Escherichia coli KC-14; assay type: functional; in short: as §2
[16] = tested on: Escherichia coli; assay: In vitro antibacterial activity was measured against nalidixic acid resistant strain 1 from Escherichia coli KC-14; assay type: functional; in short: as §2
[17] = tested on: Escherichia coli; assay: In vitro antibacterial activity was measured against nalidixic acid resistant strain 6 from Escherichia coli KC-14; assay type: functional; in short: as §2
[18] = tested on: Escherichia coli; assay: In vitro antibacterial activity was measured against nalidixic acid resistant strain 5 from Escherichia coli KC-14; assay type: functional; in short: as §2
[19] = tested on: Pseudomonas aeruginosa; assay: The effect on systematic infection in mice infected with Pseudomonas aeruginosa E-2, administered perorally; assay type: functional
[20] = tested on: Pseudomonas aeruginosa; assay: The effect on systematic infection in mice infected with Pseudomonas aeruginosa, administered perorally; assay type: functional; in short: as §3

CN1CCN(c2c(F)cc3c(=O)c(S(=O)(=O)O)c4scc5n4c3c2OC5)CC1
MIC [1]: > 100 µg/mL
MIC [2]: > 100 µg/mL
MIC [3]: > 100 µg/mL
MIC [4]: > 100 µg/mL
MIC [5]: > 100 µg/mL
MIC [6]: > 100 µg/mL
MIC [7]: > 100 µg/mL
MIC [8]: > 100 µg/mL
MIC [9]: > 100 µg/mL

CC1CN(c2c(F)cc3c(=O)c(C(=O)O)c4scc5n4c3c2OC5)CCN1 (centres undefined)
MIC [1]: 1.56 µg/mL (≈ 4.01 µM)
MIC [2]: 0.1 µg/mL (≈ 0.257 µM)
MIC [3]: 0.2 µg/mL (≈ 0.514 µM)
MIC [4]: 0.2 µg/mL (≈ 0.514 µM)
MIC [5]: 0.1 µg/mL (≈ 0.257 µM)
MIC [6]: 0.2 µg/mL (≈ 0.514 µM)
MIC [7]: 0.78 µg/mL (≈ 2 µM)
MIC [8]: 0.78 µg/mL (≈ 2 µM)
MIC [9]: 0.78 µg/mL (≈ 2 µM)

O=C(O)c1c(=O)c2cc(F)c(N3CCOCC3)c3c2n2c(csc12)CO3
MIC [1]: 1.56 µg/mL (≈ 4.14 µM)
MIC [2]: 0.39 µg/mL (≈ 1.04 µM)
MIC [3]: 0.05 µg/mL (≈ 0.133 µM)
MIC [4]: 0.39 µg/mL (≈ 1.04 µM)
MIC [5]: 0.2 µg/mL (≈ 0.531 µM)
MIC [6]: 0.05 µg/mL (≈ 0.133 µM)
MIC [7]: 0.39 µg/mL (≈ 1.04 µM)
MIC [8]: 0.39 µg/mL (≈ 1.04 µM)
MIC [9]: 0.1 µg/mL (≈ 0.266 µM)

CN(C)c1c(F)cc2c(=O)c(C(=O)O)c3scc4n3c2c1OC4
MIC [1]: 1.56 µg/mL (≈ 4.67 µM)
MIC [2]: 0.39 µg/mL (≈ 1.17 µM)
MIC [3]: 0.2 µg/mL (≈ 0.598 µM)
MIC [4]: 0.39 µg/mL (≈ 1.17 µM)
MIC [5]: 0.2 µg/mL (≈ 0.598 µM)
MIC [6]: 0.1 µg/mL (≈ 0.299 µM)
MIC [7]: 0.78 µg/mL (≈ 2.33 µM)
MIC [8]: 6.25 µg/mL (≈ 18.7 µM)
MIC [9]: 0.1 µg/mL (≈ 0.299 µM)

CN1CCN(c2c(F)cc3c(=O)cc4scc5n4c3c2OC5)CC1
MIC [1]: > 100 µg/mL
MIC [2]: > 100 µg/mL
MIC [3]: > 100 µg/mL
MIC [4]: > 100 µg/mL
MIC [5]: > 100 µg/mL
MIC [6]: > 100 µg/mL
MIC [7]: > 100 µg/mL
MIC [8]: > 100 µg/mL
MIC [9]: > 100 µg/mL

O=C(O)c1c(=O)c2cc(F)c(N3CCCCC3)c3c2n2c(csc12)CO3
MIC [1]: 12.5 µg/mL (≈ 33.4 µM)
MIC [2]: 3.13 µg/mL (≈ 8.36 µM)
MIC [3]: 0.1 µg/mL (≈ 0.267 µM)
MIC [4]: 0.78 µg/mL (≈ 2.08 µM)
MIC [5]: 1.56 µg/mL (≈ 4.17 µM)
MIC [6]: 0.1 µg/mL (≈ 0.267 µM)
MIC [7]: 1.56 µg/mL (≈ 4.17 µM)
MIC [8]: 6.25 µg/mL (≈ 16.7 µM)
MIC [9]: 0.2 µg/mL (≈ 0.534 µM)

CN1CCN(c2c(F)cc3c(=O)c(C(=O)O)c4scc5n4c3c2OC5)CC1.Cl
MIC [10]: 0.39 µg/mL
MIC [1]: 0.78 µg/mL
ED50 [11]: 8.1 mg/kg
MIC [2]: 0.1 µg/mL
MIC [12]: 0.2 µg/mL
MIC [3]: 0.1 µg/mL
ED50 [13]: 1.01 mg/kg
MIC [14]: 0.2 µg/mL
MIC [4]: 0.1 µg/mL
MIC [5]: 0.1 µg/mL
MIC [6]: 0.1 µg/mL
MIC [7]: 0.39 µg/mL
MIC [8]: 0.78 µg/mL
MIC [9]: 0.2 µg/mL
MIC [15]: 3.13 µg/mL
MIC [16]: 1.56 µg/mL
MIC [17]: 0.39 µg/mL
MIC [18]: 0.39 µg/mL
ED50 [19]: 17.7 mg/kg

CC1COc2c(N3CCNCC3)c(F)cc3c(=O)c(C(=O)O)cn1c23 (centres undefined)
MIC [10]: 0.78 µg/mL (≈ 2.25 µM)
MIC [1]: 1.56 µg/mL (≈ 4.49 µM)
ED50 [11]: 11.5 mg/kg
MIC [2]: 0.1 µg/mL (≈ 0.288 µM)
MIC [12]: 0.39 µg/mL (≈ 1.12 µM)
MIC [3]: 0.39 µg/mL (≈ 1.12 µM)
ED50 [13]: 1.1 mg/kg
MIC [14]: 0.39 µg/mL (≈ 1.12 µM)
MIC [4]: 0.1 µg/mL (≈ 0.288 µM)
MIC [5]: 0.1 µg/mL (≈ 0.288 µM)
MIC [6]: 0.39 µg/mL (≈ 1.12 µM)
MIC [7]: 1.56 µg/mL (≈ 4.49 µM)
MIC [8]: 1.56 µg/mL (≈ 4.49 µM)
MIC [9]: 0.78 µg/mL (≈ 2.25 µM)
ED50 [20]: 22.9 µg/mL (≈ 65.9 µM)
MIC [15]: 6.25 µg/mL (≈ 18 µM)
MIC [16]: 6.25 µg/mL (≈ 18 µM)
MIC [17]: 0.78 µg/mL (≈ 2.25 µM)
MIC [18]: 0.78 µg/mL (≈ 2.25 µM)

Cl.O=C(O)c1cn(C2CC2)c2cc(N3CCNCC3)c(F)cc2c1=O [CIPROFLOXACIN HYDROCHLORIDE]
MIC [1]: 0.78 µg/mL
MIC [3]: 0.2 µg/mL
MIC [4]: 0.05 µg/mL
MIC [6]: 0.78 µg/mL
MIC [7]: 0.78 µg/mL
MIC [8]: 0.78 µg/mL
MIC [9]: 1.56 µg/mL

CCn1cc(C(=O)O)c(=O)c2cc(F)c(N3CCNCC3)nc21 [ENOXACIN]
MIC [1]: 1.56 µg/mL (≈ 4.87 µM)
MIC [2]: 0.2 µg/mL (≈ 0.624 µM)
MIC [3]: 0.78 µg/mL (≈ 2.44 µM)
MIC [4]: 0.2 µg/mL (≈ 0.624 µM)
MIC [5]: 0.1 µg/mL (≈ 0.312 µM)
MIC [6]: 0.78 µg/mL (≈ 2.44 µM)
MIC [7]: 3.13 µg/mL (≈ 9.77 µM)
MIC [8]: 1.56 µg/mL (≈ 4.87 µM)
MIC [9]: 3.13 µg/mL (≈ 9.77 µM)

CCn1cc(C(=O)O)c(=O)c2ccc(C)nc21 [NALIDIXIC ACID]
MIC [10]: 200 µg/mL (≈ 861 µM)
MIC [12]: 100 µg/mL (≈ 431 µM)
MIC [14]: 100 µg/mL (≈ 431 µM)
MIC [15]: > 1600 µg/mL
MIC [16]: > 1600 µg/mL
MIC [17]: 100 µg/mL (≈ 431 µM)
MIC [18]: 100 µg/mL (≈ 431 µM)

CCn1cc(C(=O)O)c(=O)c2cc(F)c(N3CCNCC3)cc21 [NORFLOXACIN]
MIC [1]: 1.56 µg/mL (≈ 4.89 µM)
MIC [2]: 0.2 µg/mL (≈ 0.626 µM)
MIC [3]: 0.39 µg/mL (≈ 1.22 µM)
MIC [4]: 0.2 µg/mL (≈ 0.626 µM)
MIC [5]: 0.1 µg/mL (≈ 0.313 µM)
MIC [6]: 1.56 µg/mL (≈ 4.89 µM)
MIC [7]: 1.56 µg/mL (≈ 4.89 µM)
MIC [8]: 1.56 µg/mL (≈ 4.89 µM)
MIC [9]: 3.13 µg/mL (≈ 9.8 µM)

Source: ChEMBL document CHEMBL1126175, “Synthesis and antibacterial activity of new tetracyclic quinolone antibacterials” (J Med Chem, 1992)
